Experimental data: ChEMBL document CHEMBL1145842, “A selective human H(4)-receptor agonist: (-)-2-cyano-1-methyl-3-[(2R,5R)-5- [1H-imidazol-4(5)-yl]tetrahydrofuran-2-y] methylguanidine” (J Med Chem, 2003)
The source made the active and inactive calls. The rule behind the calls is not given here.

Experiments:
Histamine H3 receptor [1] = target: T1, Histamine H3 receptor (Homo sapiens, UniProt Q9Y5N1); assay: Efficacy measured for human Histamine H3 receptor relative to histamine; type: functional
T1 sequence (Q9Y5N1 whole entry): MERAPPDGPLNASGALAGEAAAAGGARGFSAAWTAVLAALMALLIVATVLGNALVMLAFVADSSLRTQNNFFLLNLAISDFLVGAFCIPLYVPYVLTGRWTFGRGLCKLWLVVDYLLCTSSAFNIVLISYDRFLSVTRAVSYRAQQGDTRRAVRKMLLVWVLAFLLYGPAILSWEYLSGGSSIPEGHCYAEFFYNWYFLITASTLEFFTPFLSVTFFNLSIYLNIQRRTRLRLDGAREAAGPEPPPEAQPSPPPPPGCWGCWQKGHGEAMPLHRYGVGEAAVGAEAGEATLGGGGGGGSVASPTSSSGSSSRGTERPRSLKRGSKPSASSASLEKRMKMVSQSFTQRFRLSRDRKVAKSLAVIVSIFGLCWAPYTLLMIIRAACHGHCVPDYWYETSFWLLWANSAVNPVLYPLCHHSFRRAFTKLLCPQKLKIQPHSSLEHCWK

Histamine H4 receptor [2] = target: T2, Histamine H4 receptor (Homo sapiens, UniProt Q9H3N8); assay: Inhibition of the forskolin-stimulated cAMP production in SK-N-MC cells expressing human Histamine H4 receptor; type: functional, cell-based
T2 sequence (Q9H3N8 whole entry): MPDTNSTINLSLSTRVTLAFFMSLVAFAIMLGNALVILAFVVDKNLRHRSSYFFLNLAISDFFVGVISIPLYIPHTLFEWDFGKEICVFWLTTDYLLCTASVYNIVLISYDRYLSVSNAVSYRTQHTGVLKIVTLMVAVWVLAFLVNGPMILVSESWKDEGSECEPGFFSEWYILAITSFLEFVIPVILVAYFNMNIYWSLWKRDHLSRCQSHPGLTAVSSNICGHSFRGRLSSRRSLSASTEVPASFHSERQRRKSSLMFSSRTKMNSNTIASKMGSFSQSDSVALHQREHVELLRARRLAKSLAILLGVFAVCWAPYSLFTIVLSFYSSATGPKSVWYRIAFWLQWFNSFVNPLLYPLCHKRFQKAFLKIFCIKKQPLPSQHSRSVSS

Histamine H4 receptor [3] = target: T2, Histamine H4 receptor; assay: Histamine H4 receptor competition binding using [3H]Na-methylhistamine
Histamine H3 receptor [4] = target: T1, Histamine H3 receptor; assay: Histamine H3 receptor competition binding using [3H]Na-methylhistamine
Histamine H3 receptor [5] = target: T1, Histamine H3 receptor; assay: Inhibition of the forskolin-stimulated cAMP production in SK-N-MC cells expressing human Histamine H3 receptor; type: functional, cell-based
Histamine H4 receptor [6] = target: T2, Histamine H4 receptor; assay: Efficacy measured for human Histamine H4 receptor relative to histamine; type: functional
Histamine H3 receptor [7] = target: T1, Histamine H3 receptor; assay: Compound was tested for H3 receptor competition binding using [3H]- Na-methylhistamine
Outline: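 Homogenates of SK-N-MC cells stably expressing human H3 receptor, in 50 mM Na2HPO4 pH 7.4, incubated 1 h at 37 °C with 1.0 nM [3H]Nα-methylhistamine with or without competitor. Filtration through GF/C filters pretreated with 0.3% polyethylenimine, three washes with ice-cold 25 mM Tris-HCl, 145 mM NaCl pH 7.4, then scintillation counting.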

Histamine H3 receptor [8] = target: T1, Histamine H3 receptor; assay: Inhibition of the forskolin-stimulated cAMP production in SK-N-MC cells expressing human Histamine H3 receptor; Not effective; type: functional, cell-based

Structure (SMILES)	Efficacy (Histamine H3 receptor [1])	EC50 (Histamine H4 receptor [2]) [nM]	Ki (Histamine H4 receptor [3]) [nM]	Ki (Histamine H3 receptor [4]) [nM]	EC50 (Histamine H3 receptor [5]) [nM]	Efficacy (Histamine H4 receptor [6])	Ki (Histamine H3 receptor [7]) [nM]	NE (Histamine H3 receptor [8])
C/N=C(\NC#N)NC[C@H]1CC[C@H](c2c[nH]cn2)O1	0.79	77.6	126	–	–	–	–	–
NC[C@@H]1CC[C@H](c2c[nH]cn2)O1 (single isomer, unassigned)	1.06	5500	2510	2040	776	0.88	–	–
c1ccc(COC[C@@H]2CC[C@@H](c3c[nH]cn3)O2)cc1	0.66	12900	21400	–	9550	0.49	10500	–
C/N=C(\NC#N)NC[C@@H]1CC[C@H](c2c[nH]cn2)O1 (single isomer, unassigned)	0.43	224	224	–	–	1.01	–	–
NC[C@H]1C=C[C@H](c2c[nH]cn2)O1	1	24000	11700	1020	269	0.76	–	–
c1ccc(COC[C@H]2CC[C@@H](c3c[nH]cn3)O2)cc1	0.86	11500	13500	6920	9770	0.82	–	–
NC[C@@H]1C=C[C@@H](c2c[nH]cn2)O1	0.75	85100	> 100000	2510	2820	0.85	–	–
c1ccc(COC[C@@H]2CC[C@H](c3c[nH]cn3)O2)cc1	1.06	135	437	331	191	0.91	–	–
NC[C@H]1C=C[C@@H](c2c[nH]cn2)O1 (single isomer, unassigned)	–	75900	12000	–	> 100000	0.71	20000	–
NC[C@H]1CC[C@@H](c2c[nH]cn2)O1 (single isomer, unassigned)	0.95	7590	6460	1700	813	1.02	–	–
C/N=C(\NC#N)NC[C@H]1CC[C@@H](c2c[nH]cn2)O1 (single isomer, unassigned)	< 0.1	–	–	–	–	1.07	–	inactive
c1ccc(COC[C@H]2CC[C@H](c3c[nH]cn3)O2)cc1	0.97	741	1050	245	91.2	0.46	–	–
NC[C@@H]1CC[C@@H](c2c[nH]cn2)O1	0.91	30900	12900	219	105	0.6	–	–
NC[C@H]1CC[C@H](c2c[nH]cn2)O1 [IMIFURAMINE]	1.04	2000	891	229	44.7	0.7	–	–
C/N=C(\NC#N)NC[C@@H]1CC[C@@H](c2c[nH]cn2)O1	–	21400	20400	–	–	1.06	–	–
NC[C@@H]1C=C[C@H](c2c[nH]cn2)O1 (single isomer, unassigned)	0.93	40700	21900	11500	26900	0.74	–	–
